{"source": "ChEMBL document CHEMBL4152379", "about": "“Discovery of Pyrrolidine Sulfonamides as Selective and Orally Bioavailable Antagonists of Transient Receptor Potential Vanilloid-4 (TRPV4)” (J Med Chem, 2018)", "key": {"[1]": {"biological_target": "Transient receptor potential cation channel subfamily A member 1 (Homo sapiens, UniProt O75762)", "sequence (O75762 whole entry)": "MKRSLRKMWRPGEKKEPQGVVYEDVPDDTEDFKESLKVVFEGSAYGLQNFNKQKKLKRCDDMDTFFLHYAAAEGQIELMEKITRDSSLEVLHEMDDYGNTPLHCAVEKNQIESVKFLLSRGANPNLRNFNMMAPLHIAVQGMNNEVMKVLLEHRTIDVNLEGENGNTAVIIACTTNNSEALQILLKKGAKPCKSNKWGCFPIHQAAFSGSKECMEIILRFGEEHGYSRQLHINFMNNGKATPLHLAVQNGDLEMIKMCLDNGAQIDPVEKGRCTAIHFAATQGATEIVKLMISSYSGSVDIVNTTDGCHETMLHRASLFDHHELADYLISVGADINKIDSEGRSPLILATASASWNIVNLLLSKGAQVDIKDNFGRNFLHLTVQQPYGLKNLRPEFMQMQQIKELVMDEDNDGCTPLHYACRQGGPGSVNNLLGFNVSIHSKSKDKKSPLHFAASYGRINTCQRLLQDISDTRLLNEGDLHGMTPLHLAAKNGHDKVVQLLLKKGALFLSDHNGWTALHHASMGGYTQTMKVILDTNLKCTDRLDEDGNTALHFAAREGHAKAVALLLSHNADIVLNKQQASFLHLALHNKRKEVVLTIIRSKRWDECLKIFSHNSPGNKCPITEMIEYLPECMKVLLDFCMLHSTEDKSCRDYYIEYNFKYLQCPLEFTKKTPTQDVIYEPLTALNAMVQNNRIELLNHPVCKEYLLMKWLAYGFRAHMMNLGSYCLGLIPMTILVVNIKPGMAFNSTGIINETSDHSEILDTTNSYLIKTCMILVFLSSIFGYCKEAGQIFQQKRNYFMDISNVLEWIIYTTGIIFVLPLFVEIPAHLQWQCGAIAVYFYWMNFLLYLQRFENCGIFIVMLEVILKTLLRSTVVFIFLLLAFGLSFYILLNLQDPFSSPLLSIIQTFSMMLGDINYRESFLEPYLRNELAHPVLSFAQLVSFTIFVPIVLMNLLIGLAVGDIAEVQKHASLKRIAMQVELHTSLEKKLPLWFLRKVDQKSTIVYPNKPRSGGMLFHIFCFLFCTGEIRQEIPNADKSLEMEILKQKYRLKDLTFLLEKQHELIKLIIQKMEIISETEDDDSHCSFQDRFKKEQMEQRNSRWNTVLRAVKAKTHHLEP", "experiment": "Inhibition of TRPA1 (unknown origin)"}, "[2]": {"experiment": "MRT in iv dosed Sprague-Dawley rat", "format": "ADME, organism-based", "details": "in vivo", "in_short": "(§1)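 Male Sprague-Dawley rats with femoral vein, femoral artery and gastric catheters; noncrossover design, 2 rats per route; cassette dosing of up to five compounds. i.v. target 1 mg/kg in 5% DMSO/20% Cavitron (pH 4), infused over 30 min. Oral gastric bolus target 2 mg/kg in 5% DMSO/6% Cavitron (pH 4). Plasma sampled to 24 h and measured by HPLC−MS/MS. Noncompartmental analysis; F from dose-normalized AUC(0−∞) relative to mean i.v. AUC.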"}, "[3]": {"biological_target": "Transient receptor potential cation channel subfamily M member 2 (Homo sapiens, UniProt O94759)", "sequence (O94759 whole entry)": "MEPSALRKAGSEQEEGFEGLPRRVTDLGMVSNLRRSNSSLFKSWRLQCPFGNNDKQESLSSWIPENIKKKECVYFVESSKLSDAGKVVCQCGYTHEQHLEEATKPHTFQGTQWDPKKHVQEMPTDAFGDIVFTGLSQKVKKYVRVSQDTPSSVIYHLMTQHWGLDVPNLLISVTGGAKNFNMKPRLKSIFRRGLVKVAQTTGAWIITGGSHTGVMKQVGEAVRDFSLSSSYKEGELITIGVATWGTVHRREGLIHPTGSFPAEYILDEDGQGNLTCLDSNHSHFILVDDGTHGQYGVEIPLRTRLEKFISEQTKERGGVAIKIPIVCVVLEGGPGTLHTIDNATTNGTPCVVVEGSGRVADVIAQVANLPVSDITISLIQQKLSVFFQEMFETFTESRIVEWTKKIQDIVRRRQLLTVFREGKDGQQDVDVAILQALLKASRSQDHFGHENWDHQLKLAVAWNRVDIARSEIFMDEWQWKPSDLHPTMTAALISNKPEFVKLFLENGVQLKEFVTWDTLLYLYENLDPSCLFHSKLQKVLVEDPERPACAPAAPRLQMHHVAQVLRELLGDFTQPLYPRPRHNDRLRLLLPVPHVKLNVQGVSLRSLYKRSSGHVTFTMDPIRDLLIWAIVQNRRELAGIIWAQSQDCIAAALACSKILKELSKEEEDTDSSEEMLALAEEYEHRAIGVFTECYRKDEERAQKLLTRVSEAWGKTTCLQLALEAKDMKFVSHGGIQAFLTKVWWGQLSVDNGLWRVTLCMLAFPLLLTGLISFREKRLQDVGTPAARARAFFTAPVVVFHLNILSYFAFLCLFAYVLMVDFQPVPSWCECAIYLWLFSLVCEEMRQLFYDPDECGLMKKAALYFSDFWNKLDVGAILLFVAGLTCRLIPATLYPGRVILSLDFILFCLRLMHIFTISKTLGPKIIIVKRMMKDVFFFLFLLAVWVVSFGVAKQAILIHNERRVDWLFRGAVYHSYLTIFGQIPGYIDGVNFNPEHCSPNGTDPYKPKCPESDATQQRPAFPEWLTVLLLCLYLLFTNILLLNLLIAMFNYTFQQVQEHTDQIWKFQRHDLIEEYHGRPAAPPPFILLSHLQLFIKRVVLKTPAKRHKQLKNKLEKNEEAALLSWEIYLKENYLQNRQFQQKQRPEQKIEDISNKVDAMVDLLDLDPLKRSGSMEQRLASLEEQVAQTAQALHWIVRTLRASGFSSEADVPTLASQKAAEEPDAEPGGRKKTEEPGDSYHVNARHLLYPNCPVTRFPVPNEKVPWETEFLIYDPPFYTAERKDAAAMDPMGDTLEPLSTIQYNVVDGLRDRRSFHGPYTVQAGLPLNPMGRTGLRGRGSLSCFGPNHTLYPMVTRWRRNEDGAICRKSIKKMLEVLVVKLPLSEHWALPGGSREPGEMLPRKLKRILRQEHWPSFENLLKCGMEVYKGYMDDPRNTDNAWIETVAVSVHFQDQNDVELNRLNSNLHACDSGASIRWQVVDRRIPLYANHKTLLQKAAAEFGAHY", "experiment": "Inhibition of TRPM2 (unknown origin)"}, "[4]": {"biological_target": "Transient receptor potential cation channel subfamily M member 4 (Homo sapiens, UniProt Q8TD43)", "sequence (Q8TD43 whole entry)": "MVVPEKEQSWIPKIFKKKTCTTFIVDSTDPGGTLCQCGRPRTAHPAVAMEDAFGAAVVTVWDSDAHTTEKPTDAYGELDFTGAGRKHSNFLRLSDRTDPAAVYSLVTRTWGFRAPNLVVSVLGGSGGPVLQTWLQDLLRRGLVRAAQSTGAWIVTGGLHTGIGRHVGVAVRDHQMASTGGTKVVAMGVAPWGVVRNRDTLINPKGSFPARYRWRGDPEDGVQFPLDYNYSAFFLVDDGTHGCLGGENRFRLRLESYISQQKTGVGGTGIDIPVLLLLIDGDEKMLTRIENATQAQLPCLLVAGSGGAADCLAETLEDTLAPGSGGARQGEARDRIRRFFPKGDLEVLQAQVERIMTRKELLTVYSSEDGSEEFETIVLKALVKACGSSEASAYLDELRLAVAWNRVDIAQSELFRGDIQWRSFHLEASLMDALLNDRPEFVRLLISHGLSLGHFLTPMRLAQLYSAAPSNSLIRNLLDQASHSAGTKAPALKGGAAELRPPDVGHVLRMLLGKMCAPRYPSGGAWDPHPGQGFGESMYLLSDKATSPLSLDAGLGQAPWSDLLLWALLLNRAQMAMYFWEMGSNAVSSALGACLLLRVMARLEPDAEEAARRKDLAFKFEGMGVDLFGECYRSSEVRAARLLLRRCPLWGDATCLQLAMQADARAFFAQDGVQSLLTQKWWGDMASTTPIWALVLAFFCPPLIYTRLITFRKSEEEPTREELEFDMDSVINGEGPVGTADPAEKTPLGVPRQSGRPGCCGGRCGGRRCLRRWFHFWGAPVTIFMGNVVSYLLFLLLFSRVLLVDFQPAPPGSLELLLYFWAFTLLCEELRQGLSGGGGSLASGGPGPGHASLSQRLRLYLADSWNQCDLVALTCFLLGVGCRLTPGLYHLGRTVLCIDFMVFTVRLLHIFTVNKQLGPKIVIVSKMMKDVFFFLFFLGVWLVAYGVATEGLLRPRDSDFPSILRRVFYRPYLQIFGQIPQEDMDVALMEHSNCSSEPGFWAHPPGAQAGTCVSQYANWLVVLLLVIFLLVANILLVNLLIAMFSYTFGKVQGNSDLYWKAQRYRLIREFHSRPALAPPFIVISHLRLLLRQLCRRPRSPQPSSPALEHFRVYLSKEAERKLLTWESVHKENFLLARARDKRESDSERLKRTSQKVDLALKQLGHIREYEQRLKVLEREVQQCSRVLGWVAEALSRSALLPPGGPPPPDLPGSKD", "experiment": "Inhibition of TRPM4 (unknown origin)"}, "[5]": {"biological_target": "T1, Short transient receptor potential channel 3 (Homo sapiens, UniProt Q13507)", "T1 sequence (Q13507 whole entry)": "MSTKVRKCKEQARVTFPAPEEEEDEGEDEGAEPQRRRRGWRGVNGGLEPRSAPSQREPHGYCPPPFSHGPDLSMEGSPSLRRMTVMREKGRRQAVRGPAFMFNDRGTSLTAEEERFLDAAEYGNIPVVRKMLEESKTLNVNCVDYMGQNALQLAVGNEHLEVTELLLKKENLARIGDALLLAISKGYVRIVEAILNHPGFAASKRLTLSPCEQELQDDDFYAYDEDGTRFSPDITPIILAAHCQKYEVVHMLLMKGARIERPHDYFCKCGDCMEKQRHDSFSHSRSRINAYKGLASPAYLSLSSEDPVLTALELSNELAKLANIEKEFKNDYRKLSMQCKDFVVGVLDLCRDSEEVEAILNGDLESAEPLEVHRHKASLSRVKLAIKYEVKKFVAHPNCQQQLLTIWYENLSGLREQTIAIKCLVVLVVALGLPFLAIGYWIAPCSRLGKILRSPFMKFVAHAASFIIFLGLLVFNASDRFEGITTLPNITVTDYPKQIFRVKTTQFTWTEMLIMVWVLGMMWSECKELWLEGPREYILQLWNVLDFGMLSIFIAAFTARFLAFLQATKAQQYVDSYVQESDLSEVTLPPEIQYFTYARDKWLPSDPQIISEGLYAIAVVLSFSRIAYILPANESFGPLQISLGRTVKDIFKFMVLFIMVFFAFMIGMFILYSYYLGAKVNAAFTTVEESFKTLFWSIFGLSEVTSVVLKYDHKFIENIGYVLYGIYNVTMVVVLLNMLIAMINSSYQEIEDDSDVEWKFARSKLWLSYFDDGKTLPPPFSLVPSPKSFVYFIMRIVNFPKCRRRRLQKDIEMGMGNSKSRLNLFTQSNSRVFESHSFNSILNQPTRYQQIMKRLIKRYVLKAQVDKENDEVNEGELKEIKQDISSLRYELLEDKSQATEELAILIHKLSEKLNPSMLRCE", "experiment": "Inhibition of TRPC3 (unknown origin)"}, "[6]": {"experiment": "Lipophilicity, log D of the compound by chromatography", "format": "physicochemical"}, "[7]": {"experiment": "Clearance in iv dosed Sprague-Dawley rat", "format": "ADME, organism-based", "details": "in vivo", "in_short": "as §1"}, "[8]": {"experiment": "Fraction unbound in Sprague-Dawley rat plasma", "format": "ADME, cell-free"}, "[9]": {"experiment": "Oral bioavailability in Sprague-Dawley rat", "format": "ADME, organism-based", "details": "in vivo", "in_short": "as §1"}, "[10]": {"experiment": "Aqueous solubility of the compound", "format": "physicochemical", "details": "buffer"}, "[11]": {"biological_target": "T2, Short transient receptor potential channel 5 (Homo sapiens, UniProt Q9UL62)", "T2 sequence (Q9UL62 whole entry)": "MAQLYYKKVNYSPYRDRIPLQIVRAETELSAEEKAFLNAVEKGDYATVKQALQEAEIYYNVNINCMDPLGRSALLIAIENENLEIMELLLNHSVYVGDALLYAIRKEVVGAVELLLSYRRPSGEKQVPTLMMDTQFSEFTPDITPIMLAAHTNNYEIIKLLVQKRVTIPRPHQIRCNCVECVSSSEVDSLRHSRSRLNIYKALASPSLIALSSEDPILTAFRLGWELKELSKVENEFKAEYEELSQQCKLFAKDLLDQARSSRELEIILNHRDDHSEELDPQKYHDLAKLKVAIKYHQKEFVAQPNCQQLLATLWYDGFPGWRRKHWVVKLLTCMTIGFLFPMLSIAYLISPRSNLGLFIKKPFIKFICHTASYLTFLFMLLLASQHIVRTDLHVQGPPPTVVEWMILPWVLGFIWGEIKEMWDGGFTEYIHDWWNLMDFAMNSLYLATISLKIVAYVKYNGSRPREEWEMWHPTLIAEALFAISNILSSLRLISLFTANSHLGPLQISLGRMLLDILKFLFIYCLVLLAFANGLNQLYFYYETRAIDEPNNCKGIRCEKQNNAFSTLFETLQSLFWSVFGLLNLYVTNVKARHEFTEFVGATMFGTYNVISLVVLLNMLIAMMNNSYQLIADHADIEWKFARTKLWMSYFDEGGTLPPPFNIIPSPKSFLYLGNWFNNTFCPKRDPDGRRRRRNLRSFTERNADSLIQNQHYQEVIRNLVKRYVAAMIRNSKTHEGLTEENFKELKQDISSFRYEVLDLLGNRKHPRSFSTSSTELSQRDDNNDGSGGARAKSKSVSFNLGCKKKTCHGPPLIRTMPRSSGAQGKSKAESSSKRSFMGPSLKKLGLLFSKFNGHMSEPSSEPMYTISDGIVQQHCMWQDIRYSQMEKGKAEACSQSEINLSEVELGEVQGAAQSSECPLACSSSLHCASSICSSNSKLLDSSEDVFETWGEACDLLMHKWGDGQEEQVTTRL", "experiment": "Inhibition of TRPC5 (unknown origin)"}}}
{"smiles": "N#Cc1ccc(O[C@H]2CN(S(=O)(=O)c3ccc(Cl)cc3Cl)C[C@@]2(O)CO)cc1F", "values": [{"measurement": "IC50", "setting": "[1]", "result": "> 10", "unit": "µM"}, {"measurement": "MRT", "setting": "[2]", "result": 54, "unit": "min"}, {"measurement": "IC50", "setting": "[3]", "result": "> 10", "unit": "µM"}, {"measurement": "IC50", "setting": "[4]", "result": "> 10", "unit": "µM"}, {"measurement": "IC50", "setting": "[5]", "result": "> 10", "unit": "µM"}, {"measurement": "chromatographic logD", "setting": "[6]", "result": 4.6}, {"measurement": "clearance", "setting": "[7]", "result": 58, "unit": "mL/min/kg"}, {"measurement": "fraction unbound", "setting": "[8]", "result": 0.059}, {"measurement": "bioavailability", "setting": "[9]", "result": 35, "unit": "%"}, {"measurement": "solubility", "setting": "[10]", "result": 360, "unit": "µM"}, {"measurement": "IC50", "setting": "[11]", "result": "> 10", "unit": "µM"}]}
